# Bioassay records: PubChem, several laboratories
# B2AR ag: beta2AR agonists driving receptor internalization, primary screen, cell-based, FAP fluorogen, flow cytometry. Am2.2-beta2AR cells. response, % (concentration not given with the values). Beta-2 adrenergic receptor (Homo sapiens), P07550. 340,000 compounds, 0.43% hits. AID 504454, 2011;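 active = response above a set limit, near 3 SD of response in nonfluorescent compounds, cut at about 42% in these data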
# Target sequence (P07550 whole entry, looked up): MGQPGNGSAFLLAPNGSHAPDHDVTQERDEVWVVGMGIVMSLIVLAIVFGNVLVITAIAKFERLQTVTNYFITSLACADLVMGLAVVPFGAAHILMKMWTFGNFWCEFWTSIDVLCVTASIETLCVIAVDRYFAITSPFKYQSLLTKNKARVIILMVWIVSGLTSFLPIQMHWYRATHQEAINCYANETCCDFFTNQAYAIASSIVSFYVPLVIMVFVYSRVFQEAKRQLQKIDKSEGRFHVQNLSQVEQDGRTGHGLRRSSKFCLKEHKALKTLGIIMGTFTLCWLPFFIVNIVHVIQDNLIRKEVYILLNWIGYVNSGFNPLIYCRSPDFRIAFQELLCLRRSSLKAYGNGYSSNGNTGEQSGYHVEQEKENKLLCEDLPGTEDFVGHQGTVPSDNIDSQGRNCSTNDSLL
# Dynein transport: inhibitors of GR-EGFP nuclear translocation, primary screen, dynein cargo transport inhibitor project, imaging, high-content, 3617.4 mouse cells | 220,000 compounds, 0.47% hits | AID 1381, 2008 | test concentration mostly 20 µM; stimulated with dexamethasone, 1 µM; stronger effect = lower value | z-score, hits read low;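 active = plate z-score of nuclear minus cytoplasmic receptor signal below a set negative limit, without overly bright fluorescence or cell loss, cut at about -3.5 in these data, passing the limit was not always enough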;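 also: z-score of nuclear minus cytoplasmic ring GR-EGFP intensity difference per well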
#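 Buffer or medium: tet-free, stripped-serum medium; Also added: dexamethasone, 1.0 µM final; Technique: high-content fluorescence imaging after fixation; Times: 48 h induction, 1 h compound, 30 min dex at 37 °C; Read-out: per-cell GR-EGFP intensity, nucleus versus surrounding cytoplasmic ring, well-averaged.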
# XBP1 UPR activ: activators of adaptive XBP1 UPR arm, primary screen, cell-based, CHO-XBP1 luciferase reporter, luminescence, uHTS. activation, % at 20 µM. 330,000 compounds, 0.33% hits. AID 463104, 2010. IRE1-XBP1 UPR activation; percent of tunicamycin response, DMSO as zero;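 active = versus positive control, 20 µM dose yields 30% or more activation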;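 also: 100% = tunicamycin at 10 µg/mL and 0% = DMSO only wells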
#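 assay system = CHO-XBP1 luciferase reporter cells | amount = 1000 cells/well | buffer or medium = F12 plus 10% FBS | compound dosing = single point, 20 µM final compound, 1% DMSO | incubation = 16-18 h cell attachment at 37 °C, then 6 h compound exposure | detection = Steady-Glo luminescence read | controls = tunicamycin 10 µg/mL and vehicle-only wells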
# Mdm2-MdmX inh: inhibitors of human Mdm2-MdmX association, primary screen, cell-based, luminescence, split luciferase, SaOS-2, uHTS; inhibition, % at 8 µM; AID 485346, 2010; SaOS-2 split-luciferase Mdm2/MdmX complementation; 330,000 compounds, 3% hits;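 active = inhibition of at least 50% at 8 µM in the primary screen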
# MDM2 E3 inh: MDM2-luciferase reporter signal enhancers, primary screen, MDM2 E3 ligase inhibitor project, cell-based, luminescence, 1536-well; 210,000 compounds, 0.11% hits; signal enhancement, % at 5 µM; cell-based MDM2 ubiquitination luciferase reporter, 2 h; 0 = plate control, 100 = twice control, blank-subtracted; AID 1230, 2008; E3 ubiquitin-protein ligase Mdm2 (Homo sapiens), Q00987;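 active = signal enhancement of 30% or more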;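 also: luminescence tracks abundance of the self-degrading MDM2-luciferase fusion protein; higher signal means inhibition of MDM2 E3 ligase activity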
#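 System: stable MDM2–luciferase fusion reporter cells / Input: 2000 cells seeded into each well / Schedule: 4 h settle plus 2 h compound, 37 °C / Compound: single-point 5 µM / Buffer or medium: cells held in DMEM / Benchmarks: control and blank well means / Evaluation: percent signal gain over controls, blank-subtracted / Measured by: luciferase luminescence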
# CHOP UPR activ: activators of apoptotic CHOP UPR arm, primary screen, cell-based, CHO-CHOP luciferase reporter, luminescence, uHTS; UPR activation; percent of tunicamycin response over DMSO baseline; activation, % at 10 µM; 330,000 compounds, 0.34% hits;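 active = at 10 µM dose, activation of 40% or more, normalized to positive control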;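 also: 100% = tunicamycin at 10 µg/mL and 0% = DMSO alone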
#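 Dosing – one dose, 10 µM in 0.5% DMSO · System – CHO-CHOP cells, stable luciferase reporter of PERK-eIF2a-CHOP signalling · Input – 500 cells/well · Control set – tunicamycin 10 µg/mL final as positive, DMSO-only wells as negative · Timing – 6 h compound treatment, 37 °C · Measure – % activation vs tunicamycin · Technique – luminescence read with Steady-Glo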
# Mdm2 MdmX conf: Mdm2-MdmX complex disruptors, retested hits, confirmation, luminescence, single concentration; shares compounds with Mdm2-MdmX inh; Mdm2-MdmX binding, luminescent assay; inhibition, % at 8 µM; 10,000 compounds, 55% hits; AID 489028, 2010; in the data active = inhibition above about 40%
# FLuc counter: full-length luciferase signal inhibition, confirmation, counter-screen for Mdm2/MdmX interaction inhibitor project, cell-based, single concentration, SaOS-2. AID 504607, 2011. inhibition, % at 8 µM. SaOS-2 full-length luciferase counterscreen, luminescence. 6,200 compounds, 77% hits. shares compounds with Mdm2-MdmX inh;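 active = mean inhibition at 8 µM reaching about 37%, which flags the compound as non-specific, limit read from the data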;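 also: p53-null SaOS-2 cells with luciferase driven by a doxycycline-inducible promoter; compound on cells about two nights before reading with doxycycline added after day one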
# * hit, by the source's call; · = no result shown. A selection: hits, their analogues and other compounds. The true share with any hit is near 3.7%.
SMILES,B2AR ag,Dynein transport,XBP1 UPR activ,Mdm2-MdmX inh,MDM2 E3 inh,CHOP UPR activ,Mdm2 MdmX conf,FLuc counter
CCCCN(CCCC)C(=S)N/N=C/c1c(C)[nH]n(-c2ccccc2)c1=O,15.1,-0.432,3.1,83.7*,-13.7,-3.8,78.3*,44.8*
COc1ccc(NC(=O)CN(C)CC(=O)N(C)C2(C#N)CCC(C)CC2)cc1 (centres undefined),-0.5,·,-2.0,17.2,·,-3.3,·,·
CC(Sc1nnc(Nc2ccccc2)s1)C(=O)Nc1nc(-c2ccccc2)cs1 (centres undefined),-153.8,1.04,-0.1,65.5*,-0.2,2.4,71.5*,101.1*
NC(=O)c1sc2nc3c(c(-c4ccco4)c2c1N)CCCC3,6.0,0.413,-2.4,61.2*,·,-1.9,66.8*,36.5*
Cc1cc(-c2nnc3n2N=C(c2ccccc2)CS3)n[nH]1,-12.8,0.0537,3.2,26.3,-5.7,0.9,·,·
CS(=O)(=O)N1CCC(Oc2cccc(C(=O)NCCCC3CCCC3)c2)CC1,-1.1,·,-2.0,3.8,·,0.7,·,·
CCN1C(=O)[C@H]2[C@@H](c3ccc(-c4cccc(Cl)c4)c(OC)c3)N3CCCC[C@@]3(C(=O)OC)[C@H]2C1=O,3.4,·,-1.5,59.4*,·,0.7,27.8,·
CC[C@H](C)[C@@H](CN[C@H](C)CNC)NCCC(c1ccccc1)c1ccccc1,28.3,·,-0.7,98.9*,·,-1.5,93.4*,4.3
CCn1c(C)c(C)c2cc(C(=O)NC3CCCCCC3)ccc21,13.5,·,4.0,-3.3,·,4.3,·,·
OC(CNCc1ccc(-c2ccccc2)cc1)c1ccccc1 (centres undefined),15.2,-0.23,-1.3,53.1*,-10.5,-0.7,57.6*,26.9
O=C1/C(=C/C=C/c2ccccc2)Oc2c1ccc(O)c2CN1CCN(CCO)CC1,-0.3,-1.34,0.5,37.1,-3.2,0.4,·,·
COc1cccc(NC(=S)NCCC(c2ccccc2)c2ccccc2)c1,-9.7,-0.316,-3.3,27.8,-4.2,-2.5,·,·
COc1ccc([C@H]2CC(=O)C=C(c3cc(F)ccc3OC)C2)cc1,-17.2,·,-1.6,25.4,·,0.7,·,·
COc1ccc(C(=O)NC(=S)NNC(=O)c2cnccn2)cc1,10.6,-0.728,0.9,64.2*,·,-0.4,56.8*,40.6*
Cc1ccc(-c2nc3ccccc3s2)cc1NC(=S)NC(=O)/C=C/c1ccco1,-7.2,-0.907,25.2,13.7,1.7,11.6,·,·
COc1cc(CCC(=O)Nc2nccs2)cc(OC)c1OC,-3.0,·,-5.8,-19.0,·,-1.1,·,·
COc1ccccc1NC(=O)c1cc2c(CO)cnc(C)c2oc1=Nc1ccc(OC)c(OC)c1,48.8*,·,4.9,64.8*,·,16.8,35.2,·
